Data as given in the M2OR odorant receptor database.

Tests used:
Details in all cases: stereoisomer not certain
[1] = target: T1, OR2A1 (Homo sapiens) (UniProt Q8NGT9)
T1 sequence (whole entry): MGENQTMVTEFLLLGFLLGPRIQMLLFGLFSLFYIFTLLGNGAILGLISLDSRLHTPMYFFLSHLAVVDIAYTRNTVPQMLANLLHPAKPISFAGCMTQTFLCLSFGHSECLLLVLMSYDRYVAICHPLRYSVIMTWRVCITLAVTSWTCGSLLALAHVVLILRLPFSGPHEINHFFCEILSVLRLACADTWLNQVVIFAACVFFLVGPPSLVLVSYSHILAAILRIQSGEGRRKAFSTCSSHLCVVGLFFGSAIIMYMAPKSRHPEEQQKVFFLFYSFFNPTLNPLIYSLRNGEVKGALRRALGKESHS
Procedure, shortened: (§1)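 Each entry records the cell line, G-protein, co-transfected protein and tags used. Methods varied with the source, often transient luciferase assays in mammalian cell lines. A receptor–molecule pair is called responsive (active) if the original authors judged its signal statistically different from baseline and non-responsive (inactive) otherwise.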

[2] = tested on: OR2A1 S168C
Sequence of OR2A1 S168C (as listed by the source, stated change not applied): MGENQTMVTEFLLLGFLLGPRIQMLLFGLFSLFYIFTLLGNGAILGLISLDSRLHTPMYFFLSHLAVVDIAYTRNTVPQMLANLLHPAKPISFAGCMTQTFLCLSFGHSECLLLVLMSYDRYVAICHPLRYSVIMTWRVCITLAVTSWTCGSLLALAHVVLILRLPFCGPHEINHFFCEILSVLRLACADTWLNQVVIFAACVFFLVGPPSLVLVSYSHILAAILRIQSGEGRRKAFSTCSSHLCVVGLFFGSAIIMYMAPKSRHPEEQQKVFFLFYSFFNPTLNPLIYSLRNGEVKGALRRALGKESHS
Procedure, shortened: as §1

[3] = tested on: OR2A1 T73A R74C S168C
Procedure, shortened: as §1

[4] = target: OR2A12 (Homo sapiens) (UniProt Q8NGT7)
Sequence of OR2A12 (Homo sapiens) (Q8NGT7 whole entry): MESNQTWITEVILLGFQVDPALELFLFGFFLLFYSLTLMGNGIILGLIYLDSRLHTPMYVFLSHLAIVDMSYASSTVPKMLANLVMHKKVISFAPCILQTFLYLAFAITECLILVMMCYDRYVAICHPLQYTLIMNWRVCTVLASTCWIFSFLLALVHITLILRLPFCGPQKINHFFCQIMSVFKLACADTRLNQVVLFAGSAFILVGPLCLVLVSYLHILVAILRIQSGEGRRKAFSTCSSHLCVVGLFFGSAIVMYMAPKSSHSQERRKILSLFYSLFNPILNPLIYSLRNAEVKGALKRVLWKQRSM
Procedure, shortened: as §1

[5] = target: OR2A14 (Homo sapiens) (UniProt Q96R47)
Sequence of OR2A14 (Homo sapiens) (Q96R47 whole entry): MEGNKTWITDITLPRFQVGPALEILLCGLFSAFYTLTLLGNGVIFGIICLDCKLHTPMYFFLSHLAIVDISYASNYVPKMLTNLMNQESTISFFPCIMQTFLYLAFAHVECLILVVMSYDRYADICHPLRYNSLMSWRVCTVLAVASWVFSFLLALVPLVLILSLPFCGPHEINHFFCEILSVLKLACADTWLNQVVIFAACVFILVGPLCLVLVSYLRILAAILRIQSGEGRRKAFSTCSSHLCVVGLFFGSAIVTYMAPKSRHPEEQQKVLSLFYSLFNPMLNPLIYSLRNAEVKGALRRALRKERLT
Procedure, shortened: as §1

[6] = target: OR2A2 (Homo sapiens) (UniProt Q6IF42)
Sequence of OR2A2 (Homo sapiens) (Q6IF42 whole entry): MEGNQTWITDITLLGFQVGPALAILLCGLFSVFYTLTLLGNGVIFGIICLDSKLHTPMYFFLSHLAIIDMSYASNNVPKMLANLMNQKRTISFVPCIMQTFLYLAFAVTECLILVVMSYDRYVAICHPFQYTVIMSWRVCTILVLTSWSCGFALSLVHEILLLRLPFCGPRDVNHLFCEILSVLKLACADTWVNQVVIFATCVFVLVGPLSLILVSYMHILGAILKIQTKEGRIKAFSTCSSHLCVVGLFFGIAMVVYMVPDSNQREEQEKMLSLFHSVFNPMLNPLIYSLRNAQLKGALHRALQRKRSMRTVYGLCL
Procedure, shortened: as §1

[7] = target: OR2A25 (Homo sapiens) (UniProt A4D2G3)
Sequence of OR2A25 (Homo sapiens) (A4D2G3 whole entry): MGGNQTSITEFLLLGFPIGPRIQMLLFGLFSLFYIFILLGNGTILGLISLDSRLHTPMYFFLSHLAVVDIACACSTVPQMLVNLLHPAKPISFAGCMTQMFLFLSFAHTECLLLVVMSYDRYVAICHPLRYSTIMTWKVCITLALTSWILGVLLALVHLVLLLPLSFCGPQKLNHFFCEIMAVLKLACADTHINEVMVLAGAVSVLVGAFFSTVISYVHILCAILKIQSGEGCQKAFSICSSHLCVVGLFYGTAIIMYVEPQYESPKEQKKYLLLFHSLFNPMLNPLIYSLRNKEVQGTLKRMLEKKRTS
Procedure, shortened: as §1

[8] = tested on: OR2A2
Sequence of OR2A2 (as listed by the source): as the sequence (Q6IF42 whole entry) above, with F280L counted along it
Procedure, shortened: as §1

[9] = target: OR2A4 (Homo sapiens) (UniProt O95047)
Sequence of OR2A4 (Homo sapiens) (O95047 whole entry): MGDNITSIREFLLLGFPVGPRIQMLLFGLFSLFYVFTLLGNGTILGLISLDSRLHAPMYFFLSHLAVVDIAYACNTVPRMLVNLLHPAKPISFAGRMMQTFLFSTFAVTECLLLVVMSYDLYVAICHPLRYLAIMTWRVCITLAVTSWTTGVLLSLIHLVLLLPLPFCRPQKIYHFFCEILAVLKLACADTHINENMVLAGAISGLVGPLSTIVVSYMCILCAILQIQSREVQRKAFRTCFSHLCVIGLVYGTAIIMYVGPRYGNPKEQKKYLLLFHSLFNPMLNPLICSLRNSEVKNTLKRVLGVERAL
Procedure, shortened: as §1

[10] = target: OR2A5 (Homo sapiens) (UniProt Q96R48)
Sequence of OR2A5 (Homo sapiens) (Q96R48 whole entry): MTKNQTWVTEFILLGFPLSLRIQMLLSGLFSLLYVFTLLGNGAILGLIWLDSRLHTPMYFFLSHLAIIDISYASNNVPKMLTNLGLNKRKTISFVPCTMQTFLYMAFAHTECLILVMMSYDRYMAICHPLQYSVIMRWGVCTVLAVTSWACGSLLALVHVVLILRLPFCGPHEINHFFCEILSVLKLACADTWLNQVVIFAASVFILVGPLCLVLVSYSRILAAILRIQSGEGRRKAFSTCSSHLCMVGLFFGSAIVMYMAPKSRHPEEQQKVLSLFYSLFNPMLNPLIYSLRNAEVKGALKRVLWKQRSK
Procedure, shortened: as §1

Measured: odorant receptor agonist call

C=CCOC(=O)Cc1ccccc1
inactive: [1] | [2] | [3] | [4] | [5] | [6] | [7] | [8] | [9] | [10]

Cc1cccc(C)c1
inactive: [1]

Cc1c([N+](=O)[O-])c(C)c([N+](=O)[O-])c(C(C)(C)C)c1[N+](=O)[O-]
inactive: [1] | [4] | [5] | [6] | [7] | [9] | [10]

COc1ccc(C=O)cc1
inactive: [1]
